These results are taken from PMC4681692 (Child's nervous system : ChNS : official journal of the …, 2015).

Series [1] has as its system recurrent CNS tumors. The conditions noted are these: children, 3-days-on/4-days-off schedule; cited from earlier work.
The nature of series [2]: Plasma pharmacokinetics of weekly MK-0752, dose 1 course 1. The format is in vivo. The conditions noted are these: human, oral, both dose levels. An outline of the steps: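 Children with recurrent CNS tumours took oral test compound capsules once weekly at 1,000 or 1,400 mg/m2, in 28-day courses. Heparinised blood was drawn before dose 1 of course 1 and at 1, 2, 3, 6, 8 (±2), 24 (±4) and 48 h after it. Plasma drug was measured by validated LC-MS/MS and analysed non-compartmentally. β came from the last two measurable points, and t1/2 = ln(2)/β.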

In series [3] the test system is NOTCH pathway genes. The conditions noted are these: healthy adults, once weekly dosing; cited from earlier work.
For series [4], the system named is amyloid peptide levels. The conditions noted are these: animal models; cited from earlier work.
Series [5] has as its system recurrent CNS tumors. The series is described as follows: Tumor response in phase I trial of weekly MK-0752. The format is in vivo, human. In short, it runs like this:
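The oral test compound was given once weekly at 1,000 or 1,400 mg/m2 in 28-day courses, using a rolling-6 design. Disease was assessed at baseline, after course 2 and after every other course thereafter. Patients got up to 6 courses unless disease progressed, and those with stable disease after 6 courses could receive up to 13 more.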

Series [6] deals with children with recurrent central nervous system (CNS) malignancies. Conditions: in vivo.
In series [7] the test system is NOTCH1 cleavage (NICD1) in PBMCs. The series is described as follows: NICD1 expression in PBMCs by Western blot. The conditions noted are these: for patients with NICD1 expression decreased from baseline: PBMCs. The format is in vivo, human. On the technique in general: A western blot detects proteins with antibodies after separation by electrophoresis.
In series [8] the test system is refractory adult solid tumors. The conditions noted are these: cited from earlier work.
The conditions of series [9]: children, 3-days-on/4-days-off schedule; cited from earlier work.
The test system of series [10] is NOTCH. Conditions: adults, weekly administration; cited from earlier work.
For series [11], the system named is children with recurrent CNS tumors. The conditions noted are these: 3-days-on/4-days-off schedule; cited from earlier work.
In series [12] the test system is advanced breast cancer. Conditions: with docetaxel, MK-0752 days 1-3, of 30 evaluable patients; cited from earlier work.
The conditions of series [13]: cited from earlier work; for t1/2: adults.
In series [14] the test system is platinum-resistant ovarian carcinoma xenograft model. The conditions noted are these: cited from earlier work.
For series [15], the system named is glioblastoma cell lines. Conditions: combination with Akt inhibitor MK-2206, compared to monotherapy; cited from earlier work.

Where two headings read alike, the source gives them in different places. Where only a bound is given, the exact number is not on record here.

Turning to `O=C(O)CC[C@H]1CC[C@@](c2cc(F)ccc2F)(S(=O)(=O)c2ccc(Cl)cc2)CC1` [MK-0752], the “evaluable patients with prolonged SD (3 and 4 cycles)” value in [1] is on record as 2 of 17. Moreover, in [2] (median t1/2, all 10 patients), the half-life is 1300 min. This compound also displayed a half-life in [2] (t1/2 (range), all 10 patients) of 588 to 2530 min. For the same compound, the “duration of decreased expression of NOTCH pathway genes” value in series [3] is recorded as “at least 96 hours”. Also, in series [4], the blood-brain barrier penetration result is listed as “penetrate the blood-brain barrier” and the “reduction of amyloid peptide levels” value is listed as 50%. For the same compound, the “patients with prolonged SD (6 and 10 cycles)” value in [5] (all evaluable patients, weekly schedule) is on record as 2 of 9. Further, in series [5] (weekly 1,000 and 1,400 mg/m^2), the objective responses result is on record as “No objective responses”. Further, in series [6] (human), the ALT increase turned out to be 2, the AST increase amounted to 2, the Allergic rhinitis is 1 and the Anorexia amounted to 1. Besides, in [6] (human), the Diarrhea came out at 4, the Dizziness was 1, the Dry skin was determined as 1 and the Fatigue is on record as 1. Moreover, in series [6] (human), the Hyperglycemia is 1, the Hypermagnesemia came to 1, the Hypoalbuminemia is listed as 2 and the Hypokalemia stood at 1. Further, in series [6] (human), the Hypomagenesemia is recorded as 2, the Hypophosphatemia amounted to 2, the Hypotension is given as 1 and the “Increased Hemoglobin” value came to 1. In addition, in series [6] (human), the Leukopenia is on record as 2, the Nausea amounted to 1, the Vomiting is 2 and the “grade 4 toxicities” value is “no grade 4 toxicities”. For the same compound, in series [6], the “Non-dose-limiting grade 3 toxicities” value was “lymphopenia, neutropenia, and anemia”; the “dose-limiting diarrhea and GI toxicity” value is listed as “not observed”. Further, in series [7] (24 hours after the higher dose (1,400 mg)), the “change in NICD expression in PBMCs” value is recorded as “dose-dependent decrease”. Also, the “patients with NICD1 expression decreased from baseline” value in series [7] (24 hours post MK-0752, 1,000 and 1,400 mg/m^2) is on record as 6 of 7. Also, the “patients with NICD1 expression decreased from baseline” value in series [7] (24 hours post MK-0752, treated at 1,400 mg/m^2 (n=3)) is listed as “all three”. In [8] (one adult patient with anaplastic astrocytoma, 1,800 mg once weekly), the “duration of CR” value was more than 1 year. The “duration of SD” value in series [8] (one adult patient with glioblastoma multiforme, 4,200 mg once weekly) is given as more than 1 year. Moreover, the t1/2 in [9] is 11.4 h. In series [10], the “dose achieving target inhibition” value was 3,200 mg. In addition, in series [11], the “dose-limiting toxicity preventing dose escalation beyond 260 mg/m^2” value was “dose-limiting elevations of AST and ALT”; the well-tolerated dose is 260 mg/m^2. Also, in series [12], the “patients with PR” value is 9 and the “patients with SD” value is listed as 11. In addition, in series [13] (adults receiving 1,800 mg (~1,040 mg/m^2) weekly), the Cmax is 84.2 µg/mL. The t1/2 in series [13] (weekly 1,800 mg (~1,040 mg/m^2)) was 13.8 h. The t1/2 in [13] (weekly 2,400 mg (~1,400 mg/m^2)) is 16.2 h.

Consider `O=S1(=O)N[C@@]2(CN1CC(F)(F)F)[C@@H]1CC[C@H]2Cc2ccc(/C=C/CN3CCC(C(F)(F)F)CC3)cc2C1` [MRK003], for which the “combination effect with paclitaxel” value in series [14] was “synergy”. Moreover, the “effect of combination on migratory and invasive potential of glioblastoma” value in [15] was “synergistic inhibition”.

In general, half-life refers to how long it takes for the measured level to halve. By Cmax is commonly meant the highest concentration seen after dosing.
